Experimental data: ChEMBL document CHEMBL4304827, “Design, synthesis and evaluation of structurally diverse chrysin-chromene-spirooxindole hybrids as anticancer agents” (Bioorg Med Chem, 2019)
The source made the active and inactive calls. The rule behind the calls is not given here.

What was measured:
A549 [1] = experiment: Induction of apoptosis in human A549 cells assessed as compromised cell membrane boundaries at 5 to 20 uM incubated for 24 hrs by PI staining based fluorescence microscopy; type: functional
How it was run: (§1)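 A549 cells were plated at 3 × 10^5/well and cultured 12 h, then exposed to various concentrations for 24 h. Morphology was observed by microscopy. AO-EB stain (1 mg/mL each, in PBS) was applied for 10 min at room temperature in the dark. Harvested cells were stained with PI for 15 min at room temperature in the dark, then washed. Both stains were examined by fluorescence microscopy.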

A549 [2] = experiment: Induction of apoptosis in human A549 cells assessed as viable cells at 50 uM incubated for 24 hrs by annexin V FITC and PI staining based flow cytometry (reference value: 95.7%); type: functional; conditions: A549, 24 h, read-out: Activity
A549 [3] = experiment: Induction of apoptosis in human A549 cells assessed as viable cells at 5 uM incubated for 24 hrs by annexin V FITC and PI staining based flow cytometry (reference value: 95.7%); type: functional; conditions: A549, 24 h, read-out: Activity
A549 [4] = experiment: Antimigratory activity in human A549 cells assessed as reduction in cell migration incubated for 36 hrs by transwell migration assay; type: functional, cell-based
How it was run: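 Cells were suspended at 1 × 10^4/mL in RPMI-1640 with 1% FBS and seeded in the upper chamber. For the invasion assay the upper chamber was coated with Matrigel. The lower chamber held medium with 10% FBS. Compound was given at various concentrations for 36 h. Membranes were methanol-fixed and stained with 0.1% crystal violet. Cells on the lower side were counted relative to control (100%). Mean ± SD, ≥3 experiments.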

A549 [5] = experiment: Induction of apoptosis in human A549 cells assessed as downregulation of Bcl2 protein expression at 10 uM by Western blot analysis; type: functional, cell-based; conditions: TDE = time-dependent effect
How it was run: (§2)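 A549 cells were exposed to 10 μM for different times and lysed in RIPA buffer with 1 mM PMSF. Protein (20 μg) was separated on 8-12% SDS-PAGE and transferred to PVDF. Membranes were blocked in 5% milk and incubated with primary antibodies overnight at 4 °C, then with anti-rabbit secondary. Bands were quantified by densitometry. Mean ± SD, ≥3 experiments.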

A549 [6] = experiment: Induction of apoptosis in human A549 cells assessed as downregulation of MDM2 protein expression incubated for 24 hrs by Western blot analysis; type: functional, cell-based
How it was run: as §2, with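 “treated with various concentrations” for “exposed to 10 μM”, “24 h” for “different times”, “resolved” for “separated”, “probed” for “incubated”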

A549 [7] = experiment: Induction of apoptosis in human A549 cells assessed as downregulation of MDM2 protein expression at 10 uM by Western blot analysis; type: functional, cell-based; conditions: TDE = time-dependent effect; how it was run: as §2
A549 [8] = experiment: Induction of apoptosis in human A549 cells assessed as downregulation of Akt protein expression incubated for 24 hrs by Western blot analysis; type: functional, cell-based
How it was run: as §2, with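 “treated with various concentrations” for “exposed to 10 μM”, “24 h” for “different times”, “resolved” for “separated”, “probed” for “incubated”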

PC-3 = experiment: Antiproliferative activity against human PC3 cells assessed as reduction in cell proliferation incubated for 48 hrs by MTT assay; type: functional, cell-based; conditions: PC-3, 48 h
How it was run: (§3)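 Log-phase cells were plated at 5 × 10^3/well in RPMI-1640 with 10% FBS and cultured 24 h. Compounds were added at graded concentrations (DMSO <0.1%) for 48 h. MTT (5 mg/mL) was added for about 4 h, formazan was dissolved in DMSO and A490 was read. IC50 was calculated from ≥3 independent experiments and reported as mean ± SD. Chrysin served as positive control.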

A549 [9] = experiment: Induction of apoptosis in human A549 cells assessed as early apoptotic cells at 25 uM incubated for 24 hrs by annexin V FITC and PI staining based flow cytometry (reference value: 0.53%); type: functional
A549 [10] = experiment: Induction of apoptosis in human A549 cells assessed as upregulation of Cyt c protein expression at 10 uM by Western blot analysis; type: functional, cell-based; conditions: TDE = time-dependent effect; how it was run: as §2
A549 [11] = experiment: Induction of apoptosis in human A549 cells incubated for 24 hrs by annexin V FITC and PI staining based flow cytometry; type: functional, cell-based
A549 [12] = experiment: Induction of apoptosis in human A549 cells assessed as late apoptotic cells at 25 uM incubated for 24 hrs by annexin V FITC and PI staining based flow cytometry (reference value: 1.32%); type: functional
MRC5 = experiment: Cytotoxicity against human MRC5 cells assessed as reduction in cell proliferation incubated for 48 hrs by MTT assay; type: cell-based; conditions: MRC5, 48 h; how it was run: as §3
A549 [13] = experiment: Inhibition of colony formation in human A549 cells culture in 0.3% RPMI-1640 medium agar assessed as decrease in size and number of colonies formed incubated for 20 days by NBT staining based assay; type: functional, cell-based
How it was run: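 A549 cells at 1 × 10^5 cells/mL were treated with various concentrations in 0.3% medium-agar layered over 0.6% medium-agar. Cultures were kept at 37 °C and 5% CO2. Methods give 14 days; the figure legend gives 20 days. Colonies were stained with 1.5 mg/mL NBT and counted as a percentage of control. Mean ± SD, ≥3 experiments.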

A549 [14] = experiment: Induction of apoptosis in human A549 cells assessed as upregulation of p21 protein expression incubated for 24 hrs by Western blot analysis; type: functional, cell-based
How it was run: as §2, with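 “treated with various concentrations” for “exposed to 10 μM”, “24 h” for “different times”, “resolved” for “separated”, “probed” for “incubated”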

A549 [15] = experiment: Induction of apoptosis in human A549 cells assessed as morphological changes by measuring rounded cells with weak adhesion incubated for 24 hrs; type: functional, cell-based; how it was run: as §1
A549 [16] = experiment: Induction of apoptosis in human A549 cells assessed as early apoptotic cells at 50 uM incubated for 24 hrs by annexin V FITC and PI staining based flow cytometry (reference value: 0.53%); type: functional
A549 [17] = experiment: Antiproliferative activity against human A549 cells assessed as reduction in cell proliferation incubated for 48 hrs by MTT assay; type: functional, cell-based; conditions: A549, 48 h; how it was run: as §3
A549 [18] = experiment: Induction of apoptosis in human A549 cells assessed as downregulation of 5-Lox protein expression at 10 uM by Western blot analysis; type: functional, cell-based; conditions: TDE = time-dependent effect; how it was run: as §2
A549 [19] = experiment: Induction of apoptosis in human A549 cells assessed as upregulation of Cyt c protein expression incubated for 24 hrs by Western blot analysis; type: functional, cell-based
How it was run: as §2, with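 “treated with various concentrations” for “exposed to 10 μM”, “24 h” for “different times”, “resolved” for “separated”, “probed” for “incubated”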

A549 [20] = experiment: Induction of apoptosis in human A549 cells assessed as increase in caspase 8 activity at 100 uM incubated for 24 hrs by colorimetry relative to control; type: functional
How it was run: (§4)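 A549 cells were plated at 3 × 10^5/well and cultured 12 h, then treated with various concentrations for 24 h. Cells were lysed on ice for 60 min. Lysate containing 200 μg protein was incubated with caspase-3, -8 or -9 colorimetric substrate at 37 °C for 4 h in the dark, and A405 was read. Activation = (treated − blank)/(control − blank). Mean ± SD, ≥3 experiments.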

A549 [21] = experiment: Induction of apoptosis in human A549 cells assessed as increase in caspase 9 activity incubated for 24 hrs by colorimetry; type: functional, cell-based; how it was run: as §4
A549 [22] = experiment: Induction of apoptosis in human A549 cells assessed as necrotic cells at 50 uM incubated for 24 hrs by annexin V FITC and PI staining based flow cytometry (reference value: 2.43%); type: functional
A549 [23] = experiment: Induction of apoptosis in human A549 cells assessed as downregulation of 5-Lox protein expression incubated for 24 hrs by Western blot analysis; type: functional, cell-based
How it was run: as §2, with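 “treated with various concentrations” for “exposed to 10 μM”, “24 h” for “different times”, “resolved” for “separated”, “probed” for “incubated”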

K562 = experiment: Antiproliferative activity against human K562 cells assessed as reduction in cell proliferation incubated for 48 hrs by MTT assay; type: functional, cell-based; conditions: K562, 48 h; how it was run: as §3

Q: How did the Activity (A549 [1]) turn out when `CN1C(=O)C2(C(C#N)=C(N)Oc3cc4oc(-c5ccccc5)cc(=O)c4c(O)c32)c2cc(Br)ccc21` (stereo unspecified) was run?
A: Active

Q: And the viability at 50 µM (A549 [2])?
A: 59.8%

Q: What about the viability at 5 µM (A549 [3]) of the same molecule?
A: 85%

Q: And the inhibition (A549 [4])?
A: Dose-dependent effect

Q: What about the inhibition (A549 [5]) of the same molecule?
A: Tde

Q: What about the inhibition (A549 [6]) of the same molecule?
A: Dose-dependent effect

Q: And the inhibition (A549 [7])?
A: Tde

Q: What about the inhibition (A549 [8]) of the same molecule?
A: Dose-dependent effect

Q: What about the IC50 (PC-3) of the same molecule?
A: 20.3 µM

Q: What about the Activity (A549 [9]) of the same molecule?
A: 9.8%

Q: And the Activity (A549 [10])?
A: Tde

Q: What about the Activity (A549 [11]) of the same molecule?
A: Dose-dependent effect

Q: And the Activity (A549 [12])?
A: 13.7%

Q: And the IC50 (MRC5)?
A: > 100 µM

Q: What about the inhibition (A549 [13]) of the same molecule?
A: Dose-dependent effect

Q: What about the Activity (A549 [14]) of the same molecule?
A: Dose-dependent effect

Q: What about the Activity (A549 [15]) of the same molecule?
A: Dose-dependent effect

Q: And the Activity (A549 [16])?
A: 9.33%

Q: And the IC50 (A549 [17])?
A: 3.15 µM

Q: What about the inhibition (A549 [18]) of the same molecule?
A: Tde

Q: What about the Activity (A549 [19]) of the same molecule?
A: Dose-dependent effect

Q: What about the “fold change (FC)” value (A549 [20]) of the same molecule?
A: 2.98

Q: And the Activity (A549 [21])?
A: Dose-dependent effect

Q: And the Activity (A549 [22])?
A: 6.11%

Q: And the inhibition (A549 [23])?
A: Dose-dependent effect

Q: What about the IC50 (K562) of the same molecule?
A: 4.1 µM
